# Source: article PMC5667346 (Theranostics, 2017)
# Ends that are not written are not given here.
# Experiments:
# DLS assay = format: physicochemical; settings: 2 mg/mL in 10 mM PBS, 20°C
# [1] = Pharmacokinetic analysis, terminal elimination half-life after i.v. injection; format: in vivo; settings: male ICR mice, i.v. 500 μg/kg
# [2] = system: bacterial colony count in CLP-induced septic mice; test: Bacterial count in peritoneal fluid and blood of CLP-operated mice; format: in vivo, mouse; settings: 500 μg/kg i.v. 12 h after CLP, count at 24 h after CLP, n=10
# Procedure, shortened: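 Polymicrobial sepsis was induced by cecal ligation and puncture (CLP). Mice received the test compound at 500 μg/kg i.v. 12 h after CLP, with untreated CLP mice as comparators. Bacterial loads in peritoneal fluid and blood were determined by counting colonies, with n = 10 per group. Data are mean ± SD from three independent experiments on different days, analysed by Mann-Whitney U test versus CLP only.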
substance,measurement,setting,value
"PEG5K-KSLW: KSLW mono-PEGylated at the N-terminal amine with monomethoxy PEG-ALD, MW 5,000 Da ({mPEG 5 kDa}-KKVVFWVKFK)","Percentage polydispersity (%Pd), DLS",DLS assay,23.3%
same,Average hydrodynamic diameter (DLS),"DLS assay; filtered 0.22 μm, three repeats with 10 subruns",4.2 nm
same,In vivo half-life relative to that of KSLW,[1],> 10 fold
same,Decrease of bacterial colony count in the blood,[2],90%
same,Decrease of bacterial colony count in the peritoneal fluid,[2],70%
